A short description of data set [1]: Cytotoxicity in Vero cells. The format is cell-based. The settings on record: African green monkey. The procedure, abridged: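 Vero cells were seeded at 1 × 10^5 cells/well and grown for 48 h. They were then exposed for 72 h to twofold serial dilutions of test compound (5–600 μg/mL or μM). MTT was added for 4 h at 37 °C, and formazan was dissolved in 0.04 M HCl–isopropanol. Absorbance was read at 540 nm minus 655 nm background. CC50 came from regression analysis; experiments were run three times.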

For data set [2], the system named is PEDV SM98 strain. The data set is described as follows: Simultaneous-treatment antiviral assay. The format is cell-based, porcine epidemic diarrhea virus. The settings on record: for IC50: Porcine epidemic diarrhea virus, Vero, read-out: Simultaneous-treatment IC50; for selectivity ratio at 72 h: African green monkey, Vero cells infected with PEDV SM98 strain. The procedure, abridged:
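Test compound at various concentrations was premixed with PEDV SM98 (MOI 0.01) for 1 h at 4 °C. The mixture was put on near-confluent Vero monolayers (1 × 10^5 cells/well) for 1 h with occasional rocking, then replaced with fresh medium; triplicate wells. After 72 h, MTT was read (4 h, 37 °C; A540 minus 655 nm). IC50 came from regression analysis, and SI = CC50/IC50.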

The test system of data set [3] is PEDV SM98 strain. The experiment in a line: Post-treatment antiviral assay. The format is cell-based, porcine epidemic diarrhea virus. The settings on record: for IC50: Porcine epidemic diarrhea virus, Vero, read-out: Post-treatment IC50. The procedure, abridged: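 Near-confluent Vero monolayers (1 × 10^5 cells/well) were infected with PEDV SM98 at MOI 0.01 for 1 h with occasional rocking. Inoculum was replaced by EMEM containing test compound (1–200 μM), in triplicate. After 72 h, viability was read by MTT (4 h, 37 °C; A540 minus 655 nm). IC50 came from regression analysis, and SI = CC50/IC50.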

For data set [4], the system named is PEDV (SM98 strain). The data set is described as follows: Hemagglutination inhibition. The note with it: 4 HAU PEDV, rabbit RBCs, 1 h room temperature. The format is cell-based, porcine epidemic diarrhea virus. Summed up:
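PEDV at 4 HAU was mixed with an equal volume of twofold serial dilutions of test compound in PBS (pH 7.4), with PBS alone as negative control, for 1 h at 4 °C. The mixture was combined with an equal volume of 1% rabbit RBC suspension and incubated 1 h at room temperature. Experiments were run three times.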

Data set [5] has as its system PEDV. The data set is described as follows: Quantitative real-time RT-PCR of intracellular viral RNA. The format is cell-based, porcine epidemic diarrhea virus. A general note: In qPCR the cycle at which signal appears reflects the starting amount.
In data set [6] the test system is PEDV. The data set is described as follows: Western blot of viral spike. The format is cell-based, porcine epidemic diarrhea virus. The procedure, abridged:
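Vero cells at about 90% confluence were infected with PEDV at MOI 0.01 for 1 h, then cultured with 30 μM test compound or 0.5% DMSO. Cells were harvested at 6, 12, 18 and 24 h and lysed, and proteins were separated on Bis–Tris gels and blotted to nitrocellulose. Blots were probed with anti-S antibody (12 h, 4 °C) and HRP secondary, then developed by chemiluminescence; GAPDH served as loading control.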
A general note: A western blot detects proteins with antibodies after separation by electrophoresis.

Data set [7] deals with PEDV (SM98 strain). The data set is described as follows: Confocal immunofluorescence imaging of PEDV-infected Vero cells. The note with it: 30 μM, 24 h. The format is cell-based, porcine epidemic diarrhea virus.

The results in this text go back to publication PMC7127107 (Bioorganic & Medicinal Chemistry, 2013).

Where only a bound is given, the exact number is not on record here.

Take `Oc1cc(O)cc(O)c1` [Compound 1, phloroglucinol]: the CC50 at 72 h in data set [1] was determined as 374 ± 4 µM. The IC50 with PEDV SM98 strain [2] and with PEDV SM98 strain [3] was above 200 µM each time. Moreover, the “Simultaneous-treatment IC50” value in the data set on PEDV SM98 strain [2] (mixed with virus 0.01 MOI 1 h at 4 °C, Vero cells, 72 h) is on record as “did not show significant inhibitory effects”.

As for `Oc1cc(O)cc(Oc2c(O)cc(O)c3c2Oc2c(O)cc(O)cc2O3)c1` [Compound 2, eckol], it took 388.3 ± 2.6 µM to reach half-maximal cytotoxicity in data set [1] (CC50 at 72 h). In addition, in the data set with PEDV SM98 strain [2], the selectivity ratio at 72 h came out at 17.2. The IC50 with PEDV SM98 strain [2] was 22.5 ± 2.2 µM; with PEDV SM98 strain [3], above 200 µM. Also, the “Minimum concentration that completely inhibited viral hemagglutination” value with PEDV (SM98 strain) [4] (listed as eckol (2)) is 3.8 to 5.4 µM.

Regarding `Oc1cc(O)cc(Oc2c(O)cc(O)c3c2Oc2c(O)cc(Oc4c(O)cc(Oc5c(O)cc(O)c6c5Oc5c(O)cc(O)cc5O6)cc4O)cc2O3)c1` [Compound 5, dieckol], in data set [1], the 50% cytotoxic concentration (CC50) at 72 h was 490.6 ± 1.6 µM. Also, the selectivity ratio at 72 h in the data set with PEDV SM98 strain [2] turned out to be 29.5; with PEDV SM98 strain [3] (African green monkey, Vero cells infected with PEDV SM98 strain) it was 33.6. In addition, the half-maximal inhibitory concentration (IC50) with PEDV SM98 strain [2] is 16.6 ± 3 µM; in the data set with PEDV SM98 strain [3], 14.6 ± 1.3 µM. Also, the “Minimum concentration that completely inhibited viral hemagglutination” value in the data set with PEDV (SM98 strain) [4] (listed as dieckol (5)) was in the range of 3.8 to 5.4 µM. The “Viral RNA levels, early stage” value in the data set on PEDV [5] (30 μM, 6 and 12 h after infection) is on record as “largely unchanged”. Besides, in the data set on PEDV [5] (30 μM, 18 and 24 h after infection, vs untreated/infected cells (0.5% DMSO)), the “Viral RNA levels, late stage” value is listed as “markedly decreased”. Also, the “Viral RNA levels relative to vehicle-treated cells” value in the data set on PEDV [5] (50 μM, 24 h after infection, ORF3 gene normalized to GAPDH) is reported as 30–40%. The “Effect on viral RNA levels” value in the data set with PEDV [5] (5–50 μM, 24 h after infection) is recorded as “significantly reduced viral RNA levels in dose-dependent manner”. For the same molecule, the “Synthesis of viral proteins, late stage” value in the data set on PEDV [6] (30 μM, 18 and 24 h) is given as “strongly inhibited”. Also, the “Synthesis of viral proteins (S protein)” value in the data set on PEDV [6] (5–50 μM, 24 h post-infection) was “inhibited the synthesis of viral proteins”. The “Number of fluorescence-positive, PEDV-infected cells” value with PEDV (SM98 strain) [7] is on record as “reduced the number of fluorescence-positive, PEDV-infected cells”.

The CC50 is the concentration giving 50% cytotoxicity. What is called IC50 is the point on the concentration scale where inhibition reaches its midpoint.
